Measurements from different studies.
Each line is one published result; the experiments were not run side by side.
PIK3CA Q546K: Phosphatidylinositol 4,5-bisphosphate 3-kinase catalytic subunit alpha isoform (PIK3CA, Homo sapiens, UniProt P42336, Q546K)
PIK3CA E545A: Phosphatidylinositol 4,5-bisphosphate 3-kinase catalytic subunit alpha isoform (PIK3CA, Homo sapiens, UniProt P42336, E545A)
PIK3CA C420R: Phosphatidylinositol 4,5-bisphosphate 3-kinase catalytic subunit alpha isoform (PIK3CA, Homo sapiens, UniProt P42336, C420R)
PIK3CA H1047Y: Phosphatidylinositol 4,5-bisphosphate 3-kinase catalytic subunit alpha isoform (PIK3CA, Homo sapiens, UniProt P42336, H1047Y)
PIK3CA I800L: Phosphatidylinositol 4,5-bisphosphate 3-kinase catalytic subunit alpha isoform (PIK3CA, Homo sapiens, UniProt P42336, I800L)
PIK3CA H1047L: Phosphatidylinositol 4,5-bisphosphate 3-kinase catalytic subunit alpha isoform (PIK3CA, Homo sapiens, UniProt P42336, H1047L)
PIK3CA: Phosphatidylinositol 4,5-bisphosphate 3-kinase catalytic subunit alpha isoform (PIK3CA, Homo sapiens, UniProt P42336)
PIK3CA E545K: Phosphatidylinositol 4,5-bisphosphate 3-kinase catalytic subunit alpha isoform (PIK3CA, Homo sapiens, UniProt P42336, E545K)
PIK3CA E542K: Phosphatidylinositol 4,5-bisphosphate 3-kinase catalytic subunit alpha isoform (PIK3CA, Homo sapiens, UniProt P42336, E542K)

SMILES | target | read-out | method | concentration | remaining binding
CN(C)CC#Cc1ccc(OCCCc2sc(N3CCc4cccc(C(=O)Nc5nc6ccccc6s5)c4C3)nc2C(=O)O)c(F)c1 | PIK3CA Q546K | cell-free assay | competition with immobilised ligand | 1 µM | 79%
COc1ncc2cc3ccccc3nc2c1C#N | PIK3CA E545A | cell-free assay | competition with immobilised ligand | 5 µM | 99%
CC1=C(C#N)C(c2ccc3c(c2)c(NC(=O)c2ccccc2C)nn3C)C(C#N)=C(C)N1 | PIK3CA Q546K | cell-free assay | competition with immobilised ligand | 1 µM | 87%
COc1cnc(Nc2cccc(S(N)(=O)=O)c2)nc1N1CCN(c2ccccc2)CC1 | PIK3CA C420R | binding | competition with immobilised ligand | 1 µM | 95%
Cc1c(NC(=O)c2cc(C(N)=O)nc3cc(F)ccc23)c(C(F)(F)F)nn1Cc1ccc(C(C)(C)C)cc1 | PIK3CA C420R | cell-free assay | competition with immobilised ligand | 1 µM | 100%
Cc1cnc(Nc2ccc(C(=O)N3CCC(N4CCCC4)CC3)cc2)nc1-c1cc2ccccc2s1 | PIK3CA H1047Y | binding | competition with immobilised ligand | 1 µM | 65%
F[C@@H]1CCN(c2nccc(-c3cnn4ncccc34)n2)C1 | PIK3CA I800L | binding |  | 1 µM | 100%
Nc1ncc2c(n1)-c1c([nH]c3ccc(C#CC4CC4)cc13)CCCC2 | PIK3CA H1047L | binding | competition with immobilised ligand | 1 µM | 80%
FC(F)(F)Oc1cccc(-c2cnc3ccc(-c4ccncc4)nn23)c1 | PIK3CA | cell-free assay | competition with immobilised ligand | 5 µM | 35%
CCN(CC)Cc1cc(Nc2ccnc3cc(Cl)ccc23)ccc1O | PIK3CA | cell-free assay | competition with immobilised ligand | 10 µM | 93%
O=C(NCCCN1CCOCC1)c1ccc(Nc2nccc(-c3cc4ccccc4s3)n2)cc1 | PIK3CA E545K | binding | competition with immobilised ligand | 1 µM | 40%
CS(=O)(=O)N1CCCC(NC(=O)[C@H](CCC2CCCCC2)NC(=O)c2ccc(CNC(=O)c3cnc4ccccn34)cc2)C1 (stereo partly shown) | PIK3CA H1047L | cell-free assay | competition with immobilised ligand | 0.1 µM | 100%
CN1CCN(c2ccc(Nc3nccc(-c4ccccc4)n3)cc2C(F)(F)F)CC1 | PIK3CA H1047Y | binding |  | 10 µM | 90%
CN(C)c1nccc(-c2cnc3ncccn23)n1 | PIK3CA E545K | binding |  | 1 µM | 82%
CN([C@@H]1CCc2c(CC(=O)O)c3cc(S(C)(=O)=O)ccc3n2C1)S(=O)(=O)c1ccc(F)cc1 | PIK3CA Q546K | cell-free assay | competition with immobilised ligand | 1 µM | 100%
O=C(c1ccc(Nc2nccc(-c3cc4ccccc4s3)n2)cc1)N1CCC(N2CCCC2)CC1 | PIK3CA I800L | binding | competition with immobilised ligand | 1 µM | 100%
C[C@@H](c1ccc(-n2cnc3c(N)ncnc32)cc1)N1CCc2nn(C)c(Cc3ccccc3)c2C1=O | PIK3CA E542K | binding | competition with immobilised ligand | 0.1 µM | 83%
O=C(NCCCN1CCOCC1)c1ccc(Nc2ncc(Cl)c(-c3ccc(Cl)s3)n2)cc1 | PIK3CA E545A | binding | competition with immobilised ligand | 1 µM | 100%
C[C@H]1CCN(c2nccc(-c3cnn4ncccc34)n2)C1 | PIK3CA I800L | binding |  | 1 µM | 95%

SMILES | target | read-out | method | concentration | remaining binding
c1cncc(-c2cccc(Nc3nccc(NC4CCCCC4)n3)c2)c1 | PIK3CA H1047Y | binding | competition with immobilised ligand | 10 µM | 89%
CO[C@@H](C)c1c(Nc2ccc([C@H](N(C)C(=O)C3CCS(=O)(=O)CC3)C(F)(F)F)cc2)cnc2cc(Cl)nn12 | PIK3CA C420R | cell-free assay | competition with immobilised ligand | 1 µM | 93%
CN(c1nccc(-c2cnn3ncccc23)n1)C1CC1 | PIK3CA E545A | binding |  | 1 µM | 100%
CCN1CCN(Cc2ccc(C(=O)Nc3ccc(C)c(Oc4ccc5c(c4)CC(=O)N5)c3)cc2C(F)(F)F)CC1 | PIK3CA E545A | binding | competition with immobilised ligand | 1 µM | 71%
C=CC(=O)N1CCC(C(=O)NCC(=O)N2CCN(c3nc(-c4cnc(N)nc4C(F)F)nc(N4CCOCC4)n3)CC2)CC1 | PIK3CA E545A | binding | competition with immobilised ligand | 1 µM | 0.5%
N[C@@H]1CCN(c2nccc(-c3cnn4ncccc34)n2)C1 | PIK3CA H1047Y | binding |  | 1 µM | 91%
O=C(c1ccc(Nc2ncc(Cl)c(-c3ccc(Cl)s3)n2)cc1)N1CCC(N2CCCC2)CC1 | PIK3CA Q546K | binding | competition with immobilised ligand | 1 µM | 100%
c1cnn2ncc(-c3ccnc(N4CCC45COC5)n3)c2c1 | PIK3CA Q546K | binding |  | 1 µM | 63%
Cc1nc(Cc2cccc(C(F)(F)F)c2)sc1-c1ccc(C(N)=O)nc1 | PIK3CA C420R | cell-free assay | competition with immobilised ligand | 1 µM | 89%
COc1cnc(Nc2cccc(S(N)(=O)=O)c2)nc1N1CCN(c2ccccc2)C(=O)C1 | PIK3CA E545K | binding | competition with immobilised ligand | 1 µM | 65%
CCCOc1ccc([C@H]2[C@H](C(=O)O)[C@@H](c3ccc4c(c3)OCO4)CN2CC(=O)Nc2c(CC)cccc2CC)cc1 | PIK3CA E545A | cell-free assay | competition with immobilised ligand | 1 µM | 92%
O=C(c1ccc(Nc2ncc(Cl)c(-c3cc4ccccc4s3)n2)cc1)N1CCC(N2CCCC2)CC1 | PIK3CA H1047Y | binding | competition with immobilised ligand | 1 µM | 70%
CNC(=O)[C@@H]1CC[C@@H](n2c(-c3ccc4cnccc4c3)nc3ccc(C(=O)NCc4cccc(C(N)=O)c4)cc32)C1 | PIK3CA E542K | binding | competition with immobilised ligand | 1 µM | 100%
O=C(NCC1CCOCC1)c1n[nH]cc1NC(=O)c1c(F)cccc1F | PIK3CA Q546K | binding | competition with immobilised ligand | 1 µM | 77%
CN(CCCC(F)(F)F)c1nccc(-c2cnn3ncccc23)n1 | PIK3CA E545K | binding |  | 1 µM | 100%
O=C(Nc1c[nH]nc1C(=O)NC1CCNCC1)c1cc(F)cc(F)c1 | PIK3CA H1047Y | binding | competition with immobilised ligand | 1 µM | 100%
CN1CCN(c2ccc(Nc3nccc(-c4cccc([N+](=O)[O-])c4)n3)cc2C(F)(F)F)CC1 | PIK3CA I800L | binding |  | 10 µM | 18%
CN(C)c1ncc(F)c(-c2cnn3ncccc23)n1 | PIK3CA C420R | binding |  | 1 µM | 46%
